In brackets after ≈: the same amount, converted by molar mass.
Assays:
Format in all cases: functional
Candida albicans = experiment: Antifungal activity against Candida albicans ATCC 10231 after 48 hrs; conditions: ATCC 10231, 48 h
In short: (§1)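 Yeasts grown on Sabouraud dextrose agar, then in Sabouraud liquid medium at 36 °C overnight. Inoculum diluted in MOPS-buffered RPMI-1640 with L-glutamine, pH 7, to 2.5 × 10³ cfu/mL final. Twofold dilutions were made from a 20 mg/mL DMSO stock, with fluconazole as reference and DMSO at most 12.5% final. Incubated at 36 °C, humid, and read visually at 48 h. MIC was the lowest concentration giving no visible turbidity.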

Nakaseomyces glabratus = experiment: Antifungal activity against Candida glabrata ATCC 36583 after 48 hrs; conditions: ATCC 36583, 48 h; in short: as §1
Staphylococcus aureus = experiment: Antibacterial activity against Staphylococcus aureus ATCC 25923 after 24 hrs; conditions: ATCC 25923, 24 h
In short: (§2)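 Twofold broth dilution MIC in Mueller-Hinton broth, pH 6.9, inoculum (1-2) × 10³ cells/mL. Compounds and ampicillin trihydrate were dissolved in DMSO at 20 mg/mL stock and serially diluted from 20 down to 0.005. […] Plates incubated at 36 °C with a humid chamber and read visually after 24 h. MIC was the lowest concentration with no visible turbidity.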

[1] = tested on: Radical scavenging activity; experiment: Antioxidant activity assessed as DPPH free radical scavenging activity after 20 mins by spectrophotometric analysis; parameters: concentration or dose not given beside the values
In short: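 Reduction of methanolic DPPH radical, with absorbance recorded at 516 nm and run in triplicate. Percent scavenging was calculated from the initial and final absorbance of each solution.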

Bacillus subtilis = experiment: Antibacterial activity against Bacillus subtilis ATCC 6633 after 24 hrs; conditions: ATCC 6633, 24 h; in short: as §2
Escherichia coli [2] = experiment: Antibacterial activity against Escherichia coli ATCC […] after 24 hrs; in short: as §2
Pseudomonas aeruginosa = experiment: Antibacterial activity against Pseudomonas aeruginosa ATCC 27853 after 24 hrs; conditions: ATCC 27853, 24 h; in short: as §2
Escherichia coli [3] = experiment: Antibacterial activity against Escherichia coli ATCC […]; in short: as §2

Structure (SMILES)	MIC (Candida albicans)	MIC (Nakaseomyces glabratus)	MIC (Staphylococcus aureus)	Activity [1]	MIC (Bacillus subtilis)	MIC (Escherichia coli [2])	MIC (Pseudomonas aeruginosa)	MIC (Escherichia coli [3])
O=C(CC(=O)c1ccccc1Cl)c1ccc(O[C@@H]2O[C@H](CO)[C@@H](O)[C@H](O)[C@H]2O)cc1O	5000 mg/L (≈ 11000 µM)	5000 mg/L (≈ 11000 µM)	150 mg/L (≈ 331 µM)	89.1%	1250 mg/L (≈ 2760 µM)	20 mg/L (≈ 44.2 µM)	20 mg/L (≈ 44.2 µM)	
CC1(C)S[C@@H]2[C@H](NC(=O)[C@H](N)c3ccccc3)C(=O)N2[C@H]1C(=O)O [AMPICILLIN]			19 mg/L (≈ 54.4 µM)		5 mg/L (≈ 14.3 µM)	10 mg/L (≈ 28.6 µM)	5 mg/L (≈ 14.3 µM)	
O=C1O[C@H]([C@@H](O)CO)C(O)=C1O				98%				
Cc1ccc(C(=O)CC(=O)c2ccc(O[C@@H]3O[C@H](CO)[C@@H](O)[C@H](O)[C@H]3O)cc2O)cc1	5000 mg/L (≈ 11600 µM)	5000 mg/L (≈ 11600 µM)	625 mg/L (≈ 1450 µM)	82%	2500 mg/L (≈ 5780 µM)	5000 mg/L (≈ 11600 µM)	5000 mg/L (≈ 11600 µM)	
COc1ccc(C(=O)CC(=O)c2ccc(O[C@@H]3O[C@H](CO)[C@@H](O)[C@H](O)[C@H]3O)cc2O)cc1	1250 mg/L (≈ 2790 µM)	2500 mg/L (≈ 5580 µM)	2500 mg/L (≈ 5580 µM)	73.5%	2500 mg/L (≈ 5580 µM)	5000 mg/L (≈ 11200 µM)	30 mg/L (≈ 66.9 µM)	5000 mg/L (≈ 11200 µM)
OC(Cn1cncn1)(Cn1cncn1)c1ccc(F)cc1F [FLUCONAZOLE]	10 mg/L (≈ 32.7 µM)	10 mg/L (≈ 32.7 µM)						
Cc1cccc(C(=O)CC(=O)c2ccc(O[C@@H]3O[C@H](CO)[C@@H](O)[C@H](O)[C@H]3O)cc2O)c1	2500 mg/L (≈ 5780 µM)	10000 mg/L (≈ 23100 µM)	20 mg/L (≈ 46.3 µM)	79.5%	2500 mg/L (≈ 5780 µM)	5000 mg/L (≈ 11600 µM)	10000 mg/L (≈ 23100 µM)	
COc1cccc(C(=O)CC(=O)c2ccc(O[C@@H]3O[C@H](CO)[C@@H](O)[C@H](O)[C@H]3O)cc2O)c1	10000 mg/L (≈ 22300 µM)	5000 mg/L (≈ 11200 µM)	625 mg/L (≈ 1390 µM)	77.3%	150 mg/L (≈ 335 µM)	2500 mg/L (≈ 5580 µM)	5000 mg/L (≈ 11200 µM)	
O=C(CC(=O)c1ccc(O[C@@H]2O[C@H](CO)[C@@H](O)[C@H](O)[C@H]2O)cc1O)c1ccccc1	2500 mg/L (≈ 5980 µM)	2500 mg/L (≈ 5980 µM)	300 mg/L (≈ 717 µM)	81.2%	150 mg/L (≈ 359 µM)	1250 mg/L (≈ 2990 µM)	150 mg/L (≈ 359 µM)	
O=C(CC(=O)c1ccc(O[C@@H]2O[C@H](CO)[C@@H](O)[C@H](O)[C@H]2O)cc1O)c1cccc(Cl)c1	10000 mg/L (≈ 22100 µM)	10000 mg/L (≈ 22100 µM)	150 mg/L (≈ 331 µM)	83.5%	625 mg/L (≈ 1380 µM)	20 mg/L (≈ 44.2 µM)	1250 mg/L (≈ 2760 µM)	
O=C(CC(=O)c1ccc(O[C@@H]2O[C@H](CO)[C@@H](O)[C@H](O)[C@H]2O)cc1O)c1ccc(Cl)cc1	150 mg/L (≈ 331 µM)	5000 mg/L (≈ 11000 µM)	150 mg/L (≈ 331 µM)	84.3%	300 mg/L (≈ 662 µM)	70 mg/L (≈ 155 µM)	20 mg/L (≈ 44.2 µM)	
